Ki, Loss and ED50 data for seven compounds are collected here from ChEMBL document CHEMBL1124459, “Activity of aromatic substituted phenylpiperazines lacking affinity for dopamine binding sites in a preclinical test of antipsychotic efficacy” (J Med Chem, 1989).

As a reminder, the Ki is a measure of affinity in units of concentration, obtained from inhibition or displacement. The ED50 is the midpoint of the dose-response relation.

Assay [1] has as its target T1, Serotonin 2 (5-HT2) receptor (Rattus norvegicus, UniProt P30994+P08909+P14842). Nature of the assay: Binding affinity at rat 5-hydroxytryptamine 2 receptor by [3H]ketanserin displacement. The class given is protein assay.
Assay [2] addresses T2, D(2) dopamine receptor (Rattus norvegicus, UniProt P61169). Nature of the assay: Binding affinity against rat Dopamine receptor D2.
The target of assay [3] is T3, D(1A) dopamine receptor (Rattus norvegicus, UniProt P18901). Nature of the assay: Binding affinity at rat Dopamine receptor D1 by [3H]SCH-23390 displacement. In outline: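 Rat striatal tissue suspended in 20 mM NaHepes without sucrose, at 250 volumes of the tissue weight. Labelled with [3H]SCH-23390 added as a 3 nM solution. Nonspecific binding set with unlabelled SCH-23390 added as a 30 μM solution. Incubated 20 min. Run in duplicate, with one to five concentration–response curves per compound.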

Assay [4] deals with T4, 5-hydroxytryptamine receptor 1B (Rattus norvegicus, UniProt P28564). Briefly: Binding affinity at rat 5-hydroxytryptamine 1B receptor by [3H]5-HT displacement.
The target of assay [5] is T5, Serotonin 1 (5-HT1) receptor (Rattus norvegicus, UniProt P28564+P30940+P19327+P28565). Nature of the assay: Binding affinity determined in radioreceptor binding assay by using [3H]5-HT radioligand against 5-hydroxytryptamine 1 receptor. The class given is protein assay.
Assay [6] has as its target T6, 5-hydroxytryptamine receptor 1A (Rattus norvegicus, UniProt P19327).
T6 sequence (P19327 whole entry): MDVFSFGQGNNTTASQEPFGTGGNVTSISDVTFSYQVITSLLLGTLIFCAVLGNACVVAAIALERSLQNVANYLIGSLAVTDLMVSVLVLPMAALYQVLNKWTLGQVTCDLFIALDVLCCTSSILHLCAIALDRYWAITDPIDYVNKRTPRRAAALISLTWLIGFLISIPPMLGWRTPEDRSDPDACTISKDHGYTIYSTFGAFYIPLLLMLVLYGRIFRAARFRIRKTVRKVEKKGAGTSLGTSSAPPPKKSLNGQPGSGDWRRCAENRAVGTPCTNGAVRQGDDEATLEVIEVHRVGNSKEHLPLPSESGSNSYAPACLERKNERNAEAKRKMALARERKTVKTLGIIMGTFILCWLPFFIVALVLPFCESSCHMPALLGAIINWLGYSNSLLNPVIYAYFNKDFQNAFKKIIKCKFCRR

The target in assay [7] is T7, Adrenergic receptor alpha-1 (Rattus norvegicus, UniProt P15823+P23944+P43140).
T7 sequence (P15823 whole entry): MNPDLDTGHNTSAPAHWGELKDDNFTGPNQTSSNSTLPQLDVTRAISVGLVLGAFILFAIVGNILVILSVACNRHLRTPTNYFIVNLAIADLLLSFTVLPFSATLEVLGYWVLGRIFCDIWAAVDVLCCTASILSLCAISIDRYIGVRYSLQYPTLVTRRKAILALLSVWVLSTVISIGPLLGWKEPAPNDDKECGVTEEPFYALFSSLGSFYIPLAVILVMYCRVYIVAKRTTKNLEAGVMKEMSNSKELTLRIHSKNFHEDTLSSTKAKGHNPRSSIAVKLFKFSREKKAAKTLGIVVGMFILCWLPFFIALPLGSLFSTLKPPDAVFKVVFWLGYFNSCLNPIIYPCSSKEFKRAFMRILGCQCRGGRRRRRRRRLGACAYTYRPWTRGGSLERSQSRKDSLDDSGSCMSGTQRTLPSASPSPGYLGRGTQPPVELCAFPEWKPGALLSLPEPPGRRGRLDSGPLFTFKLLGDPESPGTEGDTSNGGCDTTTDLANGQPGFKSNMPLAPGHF
T7 sequence (P23944 whole entry): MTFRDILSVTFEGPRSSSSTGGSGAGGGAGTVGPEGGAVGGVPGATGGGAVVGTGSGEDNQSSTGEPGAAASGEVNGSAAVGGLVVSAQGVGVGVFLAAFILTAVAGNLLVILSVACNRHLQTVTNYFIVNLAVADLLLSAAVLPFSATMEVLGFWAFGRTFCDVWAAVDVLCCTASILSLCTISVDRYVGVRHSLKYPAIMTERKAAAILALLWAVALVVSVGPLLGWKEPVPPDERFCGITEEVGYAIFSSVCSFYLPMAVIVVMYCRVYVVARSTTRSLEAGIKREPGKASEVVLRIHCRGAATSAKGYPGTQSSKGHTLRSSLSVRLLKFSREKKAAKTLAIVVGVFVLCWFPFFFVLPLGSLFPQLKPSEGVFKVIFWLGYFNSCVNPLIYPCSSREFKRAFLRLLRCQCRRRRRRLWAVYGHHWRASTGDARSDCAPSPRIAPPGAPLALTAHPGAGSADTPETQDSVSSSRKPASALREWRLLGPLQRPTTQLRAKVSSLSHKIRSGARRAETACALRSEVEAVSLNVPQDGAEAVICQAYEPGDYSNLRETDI
T7 sequence (P43140 whole entry): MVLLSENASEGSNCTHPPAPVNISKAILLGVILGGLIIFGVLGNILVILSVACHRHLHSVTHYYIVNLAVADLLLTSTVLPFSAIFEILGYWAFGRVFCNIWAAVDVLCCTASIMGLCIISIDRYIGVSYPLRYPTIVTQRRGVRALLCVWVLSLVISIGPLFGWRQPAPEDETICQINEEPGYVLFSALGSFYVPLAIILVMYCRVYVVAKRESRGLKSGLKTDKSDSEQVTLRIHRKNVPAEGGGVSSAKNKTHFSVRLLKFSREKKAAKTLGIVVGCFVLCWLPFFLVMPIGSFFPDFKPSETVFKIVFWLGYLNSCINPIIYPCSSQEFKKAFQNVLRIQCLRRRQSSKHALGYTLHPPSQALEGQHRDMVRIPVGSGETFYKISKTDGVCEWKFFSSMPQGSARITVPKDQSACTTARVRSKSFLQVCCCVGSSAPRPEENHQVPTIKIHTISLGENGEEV
Briefly: Binding affinity against rat Alpha-1 adrenergic receptor. Type of assay: protein assay.

Assay [8] is filed under the species Rattus norvegicus. Briefly: (§1) The percent loss of escape responding was determined for the estimated effective dose 50 values for CAR block. The class given is functional. The essentials: (§2)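 Rats trained on a discrete-trial single-lever conditioned avoidance task, dosed ip and tested at the time of peak effect. Each dose was given to 6–12 rats. CAR reduction and loss of escape responding were recorded.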

Assay [9] relates to Rattus norvegicus. Briefly: (§3) Effective dose in blocking conditioned avoidance responding (CAR) in the rat when administered intraperitoneally. The class given is functional. As to conditions: ip. In outline:
as §2

The species entered for assay [10] is Rattus norvegicus. The assay is described as §1. Type of assay: functional. The source holds these as a separate data set.
The target of assay [11] is T3, D(1A) dopamine receptor. Briefly: Activity in radioreceptor binding assay by using […] against Dopamine receptor D1.
The subject of assay [12] is Rattus norvegicus. Described as §3. The settings on record: ip.
Assay [13] deals with T2, D(2) dopamine receptor. Briefly: Binding affinity determined in radioreceptor binding assay against dopamine receptor D2.
Assay [14] deals with T3, D(1A) dopamine receptor.
For assay [15], the target named is T6, 5-hydroxytryptamine receptor 1A. Briefly: Binding affinity in radioreceptor binding assay by using [3H]5-HT radioligand against 5-hydroxytryptamine 1A receptor.
Assay [16] deals with T1, Serotonin 2 (5-HT2) receptor. Briefly: Binding affinity in radioreceptor binding assay by using [3H]5-HT radioligand against 5-hydroxytryptamine 2 receptor. Type of assay: protein assay.
Assay [17] has as its target T2, D(2) dopamine receptor. Nature of the assay: Binding affinity in radioreceptor binding assay by using [3H]5-HT radioligand against Dopamine receptor D2.
The target in assay [18] is T3, D(1A) dopamine receptor. Briefly: Binding affinity in radioreceptor binding assay by using [3H]5-HT radioligand against Dopamine receptor D1.
The target in assay [19] is T4, 5-hydroxytryptamine receptor 1B. Nature of the assay: Binding affinity in radioreceptor binding assay by using [3H]5-HT radioligand against 5-hydroxytryptamine 1B receptor. The essentials: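 Rat cortical membranes; [3H]serotonin as ligand, as in the 5-HT-1 assay, with 8-OH-DPAT added at 100 nM final to the incubation medium; assays run in duplicate; one to five concentration-response curves per compound.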

The target of assay [20] is T1, Serotonin 2 (5-HT2) receptor. Nature of the assay: Binding affinity determined in radioreceptor binding assay by using [3H]ketanserin radioligand against 5-hydroxytryptamine 2 receptor. Type of assay: protein assay.
Assay [21] addresses T4, 5-hydroxytryptamine receptor 1B. Briefly: Binding affinity determined in radioreceptor binding assay by using [3H]5-HT radioligand against 5-hydroxytryptamine 1B receptor. In outline: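 Rat cortical tissue labelled with [3H]serotonin. The incubation medium included 8-OH-DPAT at 100 nM final. Run in duplicate, with one to five concentration–response curves per compound.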

The target in assay [22] is T5, Serotonin 1 (5-HT1) receptor. Nature of the assay: Binding affinity in radioreceptor binding assay by using [3H]5-HT radioligand against 5-hydroxytryptamine 1 receptor. The class given is protein assay.

T4 sequence (P28564 whole entry): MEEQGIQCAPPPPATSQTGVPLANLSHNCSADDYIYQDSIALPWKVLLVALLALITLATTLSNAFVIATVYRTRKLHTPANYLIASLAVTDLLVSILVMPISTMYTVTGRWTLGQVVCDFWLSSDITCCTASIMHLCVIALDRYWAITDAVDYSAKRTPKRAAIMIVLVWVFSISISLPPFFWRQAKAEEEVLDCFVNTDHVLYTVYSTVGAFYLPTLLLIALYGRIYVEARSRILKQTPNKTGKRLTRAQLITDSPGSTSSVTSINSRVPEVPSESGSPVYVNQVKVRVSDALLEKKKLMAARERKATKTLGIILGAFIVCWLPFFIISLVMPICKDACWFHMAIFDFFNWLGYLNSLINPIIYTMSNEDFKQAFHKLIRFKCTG
T2 sequence (P61169 whole entry): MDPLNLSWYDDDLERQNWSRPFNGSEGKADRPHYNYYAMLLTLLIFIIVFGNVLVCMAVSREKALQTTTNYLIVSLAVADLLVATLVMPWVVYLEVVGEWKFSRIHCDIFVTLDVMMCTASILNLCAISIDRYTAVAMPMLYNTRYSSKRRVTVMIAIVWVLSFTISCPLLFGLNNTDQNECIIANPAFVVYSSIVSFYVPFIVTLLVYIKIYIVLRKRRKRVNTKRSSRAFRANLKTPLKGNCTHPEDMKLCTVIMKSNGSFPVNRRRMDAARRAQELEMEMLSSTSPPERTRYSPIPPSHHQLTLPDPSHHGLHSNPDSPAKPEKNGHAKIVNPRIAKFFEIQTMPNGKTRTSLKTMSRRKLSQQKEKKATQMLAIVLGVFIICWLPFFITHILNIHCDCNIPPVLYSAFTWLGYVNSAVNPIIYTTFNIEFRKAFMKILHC
T3 sequence (P18901 whole entry): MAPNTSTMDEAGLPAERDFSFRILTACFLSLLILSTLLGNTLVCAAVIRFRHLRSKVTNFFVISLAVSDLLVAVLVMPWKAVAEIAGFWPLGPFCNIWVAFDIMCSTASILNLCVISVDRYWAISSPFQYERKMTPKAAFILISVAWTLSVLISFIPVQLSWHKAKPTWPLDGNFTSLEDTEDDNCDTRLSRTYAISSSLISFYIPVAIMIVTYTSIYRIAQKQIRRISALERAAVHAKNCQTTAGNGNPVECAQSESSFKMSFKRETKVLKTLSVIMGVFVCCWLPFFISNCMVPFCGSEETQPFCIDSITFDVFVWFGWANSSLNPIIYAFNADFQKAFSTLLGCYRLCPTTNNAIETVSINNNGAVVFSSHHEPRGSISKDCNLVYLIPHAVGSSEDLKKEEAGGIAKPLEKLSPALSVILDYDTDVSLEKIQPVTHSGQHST

Regarding `CCc1ccccc1N1CCNCC1`, the Ki in assay [1] is 124 nM; in assay [2] it was 449 nM; in assay [3], over 1000 nM; in assay [4] it was 8.2 nM; in assay [5], 17.1 nM; in [6], 22.7 nM. The Ki in assay [7] amounted to 96 nM. Further, the Loss in assay [8] is listed as 2.5%. The compound also gave an ED50 in [9] of 6.8 mg/kg.
Turning to `Clc1cncc(N2CCNCC2)n1` [MK-212], the Ki is over 1000 nM in assay [1]; over 1000 nM in assay [2]; over 1000 nM in assay [3]; 178 nM in assay [4]; 844 nM in [5]; 202 nM in [6]. The compound also gave a Ki in assay [7] of 913 nM. The Loss in assay [10] was 19%. This compound showed an ED50 in assay [9] of 2.8 mg/kg.
Turning to `CC(C)c1ccccc1N1CCNCC1`, the Ki in [1] is 190 nM; in assay [2], 111 nM; in assay [4], 3.98 nM; in [5], 23.4 nM; in [11], over 1000 nM; in [6], 12.5 nM. The compound also had a Ki in assay [7] of 168 nM. In assay [8], the Loss is 0.1%. In assay [9], the 50% effect level (ED50) was put at a dose of 5.9 mg/kg.
Consider `Clc1ccccc1N1CCNCC1`, for which the Ki in assay [1] is over 1000 nM; in assay [13], over 1000 nM; in assay [4] it was 11.7 nM; in assay [6], 19.5 nM; in assay [14], over 1000 nM. Moreover, the Loss in assay [10] was 3.1%. In addition, in assay [12], the ED50 turned out to be 10.2 mg/kg.
Consider `FC(F)(F)c1cccc(N2CCNCC2)c1`, for which the Ki in assay [15] was 80.6 nM; in [16] it was 31.1 nM; in assay [7] it was 337 nM; in assay [17] it was 530 nM; in [18], over 1000 nM; in assay [19] it was 2.25 nM. The Loss in assay [10] is 0.6%. For the same compound, in [9], the ED50 stood at 2.6 mg/kg.
On to `Cc1ccccc1N1CCNCC1`, for which the Ki in assay [2] was over 1000 nM; in [3] it was over 1000 nM; in [4], 44.6 nM; in [5] it was 62.4 nM; in [20], 558 nM; in [6], 27.4 nM. This compound yielded a Ki in [7] of 108 nM. The compound also registered an ED50 in [9] of over 20 mg/kg.
As for `Oc1ccccc1N1CCNCC1`, the inhibitory constant (Ki) is over 1000 nM in assay [2]; over 1000 nM in assay [16]; over 1000 nM in [3]; 74.2 nM in assay [21]; 117 nM in [22]; 35.3 nM in assay [6]. This compound came in with a Ki in [7] of 516 nM. In addition, the ED50 in [9] was determined as 26.2 mg/kg.
